# Assay results as given in paper PMC3472134 (Bioorganic & medicinal chemistry letters, 2012).
# Entries after “also recorded” stand apart in the source; their conditions may differ.
# Key:
# human recombinant HDAC8 [1] = biological target: T1, human recombinant HDAC8 (Homo sapiens, UniProt Q9BY41); type: binding; conditions: denaturing conditions, excess of competitor (1f at 50 fold molar excess)
# T1 sequence (Q9BY41 1-377): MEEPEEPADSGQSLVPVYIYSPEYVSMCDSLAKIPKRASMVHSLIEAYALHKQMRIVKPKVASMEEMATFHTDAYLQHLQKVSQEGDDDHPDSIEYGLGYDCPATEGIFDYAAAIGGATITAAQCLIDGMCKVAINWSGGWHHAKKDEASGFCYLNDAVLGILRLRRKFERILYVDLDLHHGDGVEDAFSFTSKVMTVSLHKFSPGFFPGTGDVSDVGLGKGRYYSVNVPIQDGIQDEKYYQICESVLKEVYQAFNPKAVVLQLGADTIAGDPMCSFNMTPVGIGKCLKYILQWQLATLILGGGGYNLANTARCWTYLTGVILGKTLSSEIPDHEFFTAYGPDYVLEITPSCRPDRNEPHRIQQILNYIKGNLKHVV
# [2] = test system: nuclear class I HDACs (acetylation status of histone H4) in SH-SY5Y cells; experiment: Western blot of acetylation of histone H4 in SH-SY5Y cells; type: cell-based; conditions: 24 h treatment
# Summary of the method: (§1)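 SH-SY5Y cells were seeded at 1.0 x 10^5 cells/well and grown to 80% confluence in 1:1 DMEM:OPTI-MEM with 10% FBS and antibiotics. They were exposed to vehicle or rising concentrations of test compound for 24 h at 37 °C, 5% CO2, then lysed in RIPA with protease/phosphatase inhibitors. 20 µg of total protein (BCA) went to SDS-PAGE/PVDF, probed overnight at 4 °C for acetyl-α-tubulin or acetyl-histone H4, with GAPDH; chemiluminescence imaged by CCD.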
# recombinant human HDAC3 = recombinant human HDAC3 (Homo sapiens, UniProt O15379); experiment: HDAC3 inhibition, fluorogenic substrate Boc-Lys; type: biochemical
# recombinant human HDAC3, sequence (O15379 whole entry): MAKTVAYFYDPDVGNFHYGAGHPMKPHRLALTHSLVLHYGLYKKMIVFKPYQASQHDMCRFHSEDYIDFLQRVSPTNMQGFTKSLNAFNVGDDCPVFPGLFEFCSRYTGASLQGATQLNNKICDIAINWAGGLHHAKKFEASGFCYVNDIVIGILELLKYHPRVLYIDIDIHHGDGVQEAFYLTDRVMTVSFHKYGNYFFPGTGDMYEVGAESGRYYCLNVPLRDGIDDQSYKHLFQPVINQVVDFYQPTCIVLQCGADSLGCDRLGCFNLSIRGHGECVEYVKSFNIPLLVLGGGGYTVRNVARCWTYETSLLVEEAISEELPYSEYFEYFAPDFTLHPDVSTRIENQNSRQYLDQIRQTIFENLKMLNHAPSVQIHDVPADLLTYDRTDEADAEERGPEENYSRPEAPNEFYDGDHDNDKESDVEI
# recombinant human HDAC3, sequence (Q9Y618 395-489 partner limits assumed): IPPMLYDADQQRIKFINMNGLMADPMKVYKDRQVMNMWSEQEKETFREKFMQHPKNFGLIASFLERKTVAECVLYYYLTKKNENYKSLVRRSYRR
# [3] = test system: cytoplasmic HDAC6 (acetylation status of α-tubulin) in SH-SY5Y cells; experiment: Western blot of acetylation of α-tubulin in SH-SY5Y cells; type: cell-based; conditions: 24 h treatment
# Summary of the method: as §1
# human recombinant HDAC8 [4] = biological target: T1, human recombinant HDAC8; experiment: HDAC8 inhibition, fluorogenic substrate Fluor de Lys; type: biochemical
# Solubility = type: physicochemical; conditions: remark on the photolabeling competition experiment
SMILES,"Competition with probe 1b, effect on biotinylation of HDAC8 (human recombinant HDAC8 [1])",IC50 (recombinant human HDAC3) [µM],also measured
"CC(/C=C/C(=O)NO)=C\[C@@H](C)C(=O)c1ccc(N(C)C)cc1 [TSA, Trichostatin A]",pronounced decrease in biotinylation,–,–
COc1ccc(Cn2ccc3ccc(C(=O)NO)cc32)cc1 [PCI34051],pronounced decrease in biotinylation,–,–
COC(=O)CCCCCCC(=O)Nc1ccc(OCc2ccccc2)cc1 [1e],–,–,IC50 (human recombinant HDAC8 [4]): > 66 µM
"COC(=O)CCCCCCC(=O)Nc1ccc(OCc2cc(C)cc(C)c2)cc1 [1f, 7-[4-(3,5-Dimethyl-benzyloxy)phenylcarbamoyl]heptanoic acid methyl ester]",pronounced decrease in biotinylation,–,Solubility (Solubility): low solubility

# Second part, led by results:
"Competition with probe 1b, effect on biotinylation of HDAC8 (human recombinant HDAC8 [1])",IC50 (recombinant human HDAC3) [µM],SMILES,also measured
–,> 66,"COc1cc(COc2ccc(NC(=O)CCCCCCC(=O)OCc3ccc(CN=[N+]=[N-])cc3)cc2)cc(N=[N+]=[N-])c1 [1i, 7-[4-(3-Azido-5-methoxybenzyloxy)phenylcarbamoyl]heptanoicacid-4-azidomethylbenzyl ester]",Acetylation status of histone H4 [2]: increase acetylation of H4; Deacetylation of α-tubulin [3]: did not inhibit; also recorded: not α tubulin
–,> 66,"COc1cc(COc2ccc(NC(=O)CCCCCCC(=O)OCCN=[N+]=[N-])cc2)cc(N=[N+]=[N-])c1 [1h, 7-[4-(3-Azido-5-methoxybenzyloxy)phenylcarbamoyl]heptanoicacid-2-azidoethyl ester]",–
